Key:
Canis familiaris [1] = experiment: Antihypertensive activity by the increase in the vertebral blood flow in anesthetized dogs expressed as duration of half of the maximum change in blood flow.; assay type: functional, Canis lupus familiaris
Outline: (§1)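 Anesthetized dogs; compounds given intraarterially. Vertebral blood flow recorded, and a dose-response curve built from peak responses. Potency given as ratio to diltiazem, calculated from the dose-response curves. Half duration is the time, in minutes, that blood flow stays at one-half of the maximum change.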

Canis familiaris [2] = species on record: Canis familiaris; experiment: Antihypertensive activity expressed as the ratio of the potency evaluated by increased vertebral blood flow (VBF) to that of diltiazem.; assay type: functional, Canis lupus familiaris; outline: as §1
Cavia porcellus [3] = species on record: Cavia porcellus; experiment: (§2) Increase in the coronary blood flow (CBF) was determined in isolated guinea pig heart at a dose of 100 ug/heart; assay type: functional, Artery
Outline: (§3)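 Hartley guinea pig hearts perfused by the Langendorff method with modified Locke-Ringer solution containing defibrinated rabbit blood, at 40 cm H2O and 29 ± 1 °C. Compounds in saline injected into the aortic cannula at 3, 10, 30 or 100 μg/heart. Coronary flow measured by drop counter; graded by the lowest dose giving an increase of at least 0.5 mL/min.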

Rattus norvegicus [4] = experiment: Change in blood pressure in spontaneously hypertensive rats 1 hr following 30 mg/kg p.o.; assay type: functional; details: route oral
Outline: (§4)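 Male spontaneously hypertensive rats, fasted 20 h. Compounds dissolved in deionized water and given orally (30 mg/kg; some at 100 mg/kg). Blood pressure measured by tail-cuff in conscious animals. Change (mmHg) taken from the predosing value at 1 and 4 h, or 1 and 5 h, after dosing. N = 3-6.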

Rattus norvegicus [5] = experiment: Hypotensive activity in SHR (spontaneously hypertensive rats) expressed as change in blood pressure(mmHg) after 4 hr dosing at a concentration of 30 mg/kg; assay type: functional; outline: as §4
Rattus norvegicus [6] = experiment: Hypotensive activity in SHR (spontaneously hypertensive rats) expressed as change in blood pressure(mmHg) after 5 hr dosing at a concentration of 30 mg/kg; assay type: functional; outline: as §4
Cavia porcellus [7] = species on record: Cavia porcellus; experiment: Increase in the coronary blood flow (CBF) was determined in isolated guinea pig heart at a dose of 30 ug/heart; assay type: functional, Artery; outline: as §3
Rattus norvegicus [8] = experiment: Hypotensive activity in SHR (spontaneously hypertensive rats) expressed as change in blood pressure(mmHg) after 4 hr dosing at a concentration of 100 mg/kg; assay type: functional; outline: as §4
Cavia porcellus [9] = species on record: Cavia porcellus; experiment: as §2; assay type: functional; outline: as §3
Rattus norvegicus [10] = experiment: Hypotensive activity in SHR (spontaneously hypertensive rats) expressed as change in blood pressure(mmHg) after 1 hr dosing at a concentration of 30 mg/kg; assay type: functional; outline: as §4

Structure (SMILES): COc1ccc(C2Sc3cccc(Cl)c3N(CCN(C)C)C(=O)C2O)cc1.Cl (stereo unspecified)
- Half duration (Canis familiaris [1]): 33 min
- Potency ratio (Canis familiaris [2]): 0.2
- Increase in CBF (Cavia porcellus [3]): >0.5 mL/min
- Change in blood pressure (Rattus norvegicus [4]): -31.7 delta mmHg
- Change in blood pressure (Rattus norvegicus [5]): -26 delta mmHg

Structure (SMILES): COc1ccc(C2Sc3cc(Cl)ccc3N(CCN(C)C)C(=O)C2OC)cc1 (single isomer, unassigned; (+))
- Half duration (Canis familiaris [1]): 47 min
- Potency ratio (Canis familiaris [2]): 0.58
- Change in blood pressure (Rattus norvegicus [4]): -76.8 delta mmHg
- Change in blood pressure (Rattus norvegicus [6]): -56.5 delta mmHg

Structure (SMILES): COc1ccc(C2Sc3c(Cl)cccc3N(CCN(C)C)C(=O)C2OC(C)=O)cc1.Cl (stereo in doubt; 2cc)
- Half duration (Canis familiaris [1]): 72 min
- Potency ratio (Canis familiaris [2]): 0.75
- Increase in CBF (Cavia porcellus [7]): >0.5 mL/min

Structure (SMILES): CCC(=O)OC1C(=O)N(CCN(C)C)c2ccc(Cl)cc2SC1c1ccc(OC)cc1 (single isomer, unassigned; (+))
- Half duration (Canis familiaris [1]): 64 min
- Potency ratio (Canis familiaris [2]): 1.45
- Increase in CBF (Cavia porcellus [7]): >0.5 mL/min
- Change in blood pressure (Rattus norvegicus [4]): -67.7 delta mmHg
- Change in blood pressure (Rattus norvegicus [8]): -60.7 delta mmHg

Structure (SMILES): COc1ccc(C2Sc3cc(Cl)ccc3N(CCN(C)C)C(=O)C2OCc2ccc([N+](=O)[O-])cc2)cc1 (single isomer, unassigned; (+))
- Potency ratio (Canis familiaris [2]): 0.58
- Increase in CBF (Cavia porcellus [9]): >0.5 mL/min
- Change in blood pressure (Rattus norvegicus [4]): -11.5 delta mmHg
- Change in blood pressure (Rattus norvegicus [6]): -8.8 delta mmHg

Structure (SMILES): CCCCNC(=O)OC1C(=O)N(CCN(C)C)c2ccc(F)cc2SC1c1ccc(OC)cc1 (stereo unspecified)
- Half duration (Canis familiaris [1]): 58 min
- Potency ratio (Canis familiaris [2]): 0.16
- Increase in CBF (Cavia porcellus [7]): >0.5 mL/min

Structure (SMILES): COc1ccc(C2Sc3c(Cl)cccc3N(CCN(C)C)C(=O)C2O)cc1.Cl (stereo unspecified)
- Half duration (Canis familiaris [1]): 52 min
- Potency ratio (Canis familiaris [2]): 0.91
- Increase in CBF (Cavia porcellus [7]): >0.5 mL/min

Structure (SMILES): CCN(C)CCN1C(=O)C(OC(C)=O)C(c2ccc(OC)cc2)Sc2cc(Cl)ccc21 (single isomer, unassigned; (+))
- Half duration (Canis familiaris [1]): 46 min
- Potency ratio (Canis familiaris [2]): 0.9
- Increase in CBF (Cavia porcellus [9]): >0.5 mL/min
- Change in blood pressure (Rattus norvegicus [4]): -55.5 delta mmHg
- Change in blood pressure (Rattus norvegicus [6]): -22.3 delta mmHg

Structure (SMILES): COc1ccc(C2Sc3cc(Cl)c(Cl)cc3N(CCN(C)C)C(=O)C2OC(C)=O)cc1.Cl (stereo unspecified)
- Half duration (Canis familiaris [1]): 53 min
- Potency ratio (Canis familiaris [2]): 0.51
- Increase in CBF (Cavia porcellus [7]): >0.5 mL/min

Structure (SMILES): CCCN(C)CCN1C(=O)C(OC(C)=O)C(c2ccc(OC)cc2)Sc2cc(Cl)ccc21 (stereo unspecified)
- Half duration (Canis familiaris [1]): 47 min
- Potency ratio (Canis familiaris [2]): 0.5
- Increase in CBF (Cavia porcellus [9]): >0.5 mL/min
- Change in blood pressure (Rattus norvegicus [10]): -16 delta mmHg
- Change in blood pressure (Rattus norvegicus [5]): -9 delta mmHg

Structure (SMILES): COc1ccc(C2Sc3c(ccc(Cl)c3Cl)N(CCN(C)C)C(=O)C2O)cc1.Cl (stereo unspecified)
- Half duration (Canis familiaris [1]): 80 min
- Potency ratio (Canis familiaris [2]): 0.62
- Increase in CBF (Cavia porcellus [7]): >0.5 mL/min

Structure (SMILES): COc1ccc(C2Sc3cc(Cl)ccc3N(CCN(C)C)C(=O)C2OC=O)cc1 (single isomer, unassigned; (+))
- Half duration (Canis familiaris [1]): 44 min
- Potency ratio (Canis familiaris [2]): 0.73
- Increase in CBF (Cavia porcellus [9]): >0.5 mL/min
- Change in blood pressure (Rattus norvegicus [4]): -60 delta mmHg
- Change in blood pressure (Rattus norvegicus [8]): -72.7 delta mmHg

Structure (SMILES): CCCCNC(=O)OC1C(=O)N(CCN(C)C)c2ccc(Cl)cc2SC1c1ccc(OC)cc1 (stereo unspecified)
- Half duration (Canis familiaris [1]): 76 min
- Potency ratio (Canis familiaris [2]): 0.31
- Increase in CBF (Cavia porcellus [7]): >0.5 mL/min

Structure (SMILES): C=CCN(C)CCN1C(=O)C(OC(C)=O)C(c2ccc(OC)cc2)Sc2cc(Cl)ccc21 (stereo unspecified)
- Half duration (Canis familiaris [1]): 37 min
- Potency ratio (Canis familiaris [2]): 1
- Increase in CBF (Cavia porcellus [9]): >0.5 mL/min
- Change in blood pressure (Rattus norvegicus [4]): -29 delta mmHg
- Change in blood pressure (Rattus norvegicus [6]): -17 delta mmHg

Structure (SMILES): CSc1ccc(C2Sc3cc(Cl)ccc3N(CCN(C)C)C(=O)C2O)cc1 (stereo unspecified)
- Half duration (Canis familiaris [1]): 35 min
- Potency ratio (Canis familiaris [2]): 0.09
- Increase in CBF (Cavia porcellus [3]): >0.5 mL/min

Structure (SMILES): COc1ccc(C2Sc3cc(Cl)ccc3N(CCN(C)C)C(=O)C2OC(C)=O)cc1.Cl (single isomer, unassigned; (-))
- Half duration (Canis familiaris [1]): 36 min
- Potency ratio (Canis familiaris [2]): 0.06
- Increase in CBF (Cavia porcellus [9]): <0.5 mL/min
- Change in blood pressure (Rattus norvegicus [4]; 30 mg/kg): -6 delta mmHg
- Change in blood pressure (Rattus norvegicus [5]; 30 mg/kg): -22.7 delta mmHg

Structure (SMILES): COc1ccc(C2Sc3cc(Cl)ccc3N(CCN(C)C)C(=O)C2OC(C)=O)cc1.Cl (stereo in doubt; 2b)
- Half duration (Canis familiaris [1]): 69 min
- Potency ratio (Canis familiaris [2]): 1.15
- Increase in CBF (Cavia porcellus [7]): >0.5 mL/min

Structure (SMILES): COc1ccc([C@@H]2Sc3ccccc3N(CCN(C)C)C(=O)[C@@H]2OC(C)=O)cc1 [DILTIAZEM]
- Half duration (Canis familiaris [1]): 53 min
- Potency ratio (Canis familiaris [2]): 1
- Increase in CBF (Cavia porcellus [7]): >0.5 mL/min
- Change in blood pressure (Rattus norvegicus [4]): -34 delta mmHg
- Change in blood pressure (Rattus norvegicus [5]): -15 delta mmHg

Structure (SMILES): CSc1ccc(C2Sc3cc(Cl)ccc3N(CCN(C)C)C(=O)C2OC(C)=O)cc1 (stereo unspecified)
- Half duration (Canis familiaris [1]): 37 min
- Potency ratio (Canis familiaris [2]): 0.21
- Increase in CBF (Cavia porcellus [3]): >0.5 mL/min

Structure (SMILES): CCOC(=O)OC1C(=O)N(CCN(C)C)c2ccc(Cl)cc2SC1c1ccc(OC)cc1 (stereo unspecified)
- Half duration (Canis familiaris [1]): 44 min
- Potency ratio (Canis familiaris [2]): 0.29
- Increase in CBF (Cavia porcellus [3]): >0.5 mL/min

Structure (SMILES): COc1ccc(C2Sc3c(Cl)cccc3N(CCN(C)C)C(=O)C2O)cc1 (stereo in doubt; (+)-16m)
- Half duration (Canis familiaris [1]): 46 min
- Potency ratio (Canis familiaris [2]): 1.25
- Increase in CBF (Cavia porcellus [7]): >0.5 mL/min
- Change in blood pressure (Rattus norvegicus [4]): -46.7 delta mmHg
- Change in blood pressure (Rattus norvegicus [5]): -30 delta mmHg

Structure (SMILES): COc1ccc(C2Sc3cc(F)ccc3N(CCN(C)C)C(=O)C2OC(=O)c2ccc([N+](=O)[O-])cc2)cc1 (stereo unspecified)
- Half duration (Canis familiaris [1]): 48 min
- Potency ratio (Canis familiaris [2]): 0.35
- Increase in CBF (Cavia porcellus [7]): >0.5 mL/min

Structure (SMILES): CCN(C)CCN1C(=O)C(O)C(c2ccc(OC)cc2)Sc2cc(Cl)ccc21 (stereo unspecified)
- Half duration (Canis familiaris [1]): 38 min
- Potency ratio (Canis familiaris [2]): 0.28
- Increase in CBF (Cavia porcellus [9]): >0.5 mL/min
- Change in blood pressure (Rattus norvegicus [4]): -21.3 delta mmHg
- Change in blood pressure (Rattus norvegicus [5]): -39.3 delta mmHg

Structure (SMILES): COc1ccc(C2Sc3cc(F)ccc3N(CCN(C)C)C(=O)C2OC(C)=O)cc1.Cl (stereo unspecified)
- Half duration (Canis familiaris [1]): 71 min
- Potency ratio (Canis familiaris [2]): 0.37
- Increase in CBF (Cavia porcellus [9]): >0.5 mL/min
- Change in blood pressure (Rattus norvegicus [4]): -64 delta mmHg
- Change in blood pressure (Rattus norvegicus [5]): -50 delta mmHg

Structure (SMILES): COc1ccc(C2Sc3cc(Cl)ccc3N(CCN(C)C)C(=O)C2O)cc1 (single isomer, unassigned; (-))
- Half duration (Canis familiaris [1]): 23 min
- Potency ratio (Canis familiaris [2]): 0.02
- Increase in CBF (Cavia porcellus [9]): <0.5 mL/min
- Change in blood pressure (Rattus norvegicus [4]; 30 mg/kg): 1 delta mmHg
- Change in blood pressure (Rattus norvegicus [5]; 30 mg/kg): -20 delta mmHg
